For data set [1], the system named is Radical scavenging activity. The experiment in a line: Antioxidant activity assessed as DPPH radical scavenging activity. It is filed as functional. In a few lines:
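Compounds were tested in MeOH at 5, 10, 20, 50 and 100 µM with DPPH at 0.1 mM final. Absorbance at 517 nm was read after 30 min. Percent radical inhibition was plotted to give the IC50, the concentration scavenging 50% of DPPH. Trolox was the positive control.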

Data set [2] has as its system Bacillus spizizenii. The experiment in a line: Antimicrobial activity against Bacillus subtilis subsp. spizizenii DMS 347 after 48 hrs by serial dilution method. In kind it is functional. In a few lines:
(§1)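 Bacteria grown as liquid cultures in nutrient broth at 37 °C. […] Growth was scored after 48 h of incubation.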

For data set [3], the system named is Micrococcus luteus. The experiment in a line: Antimicrobial activity against Micrococcus luteus DMS 348 after 48 hrs by serial dilution method. It is filed as functional. In short, it runs like this:
as §1

Data set [4] deals with Saccharomyces cerevisiae. As to the kind of experiment: Antimicrobial activity against Saccharomyces cerevisiae DMS 70449 after 48 hrs by serial dilution method. In kind it is functional.
Data set [5] deals with Escherichia coli. As to the kind of experiment: Antimicrobial activity against Escherichia coli DSM 498 after 48 hrs by serial dilution method. It is filed as functional, organism-based. In a few lines: as §1
In data set [6] the test system is Artemia salina. The experiment in a line: Toxicity against Artemia salina after 24 hrs. In kind it is organism-based. To be noted: in vivo. In short, it runs like this:
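Freshly hatched Artemia salina larvae (10 per test) in 5 mL artificial seawater; compounds dissolved in DMSO, tested at final 100, 10 and 1 ppm, in triplicate. Surviving shrimps counted after 24 h; LD50 with 95% confidence intervals by Finney probit analysis, reported in ppm.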

The target of data set [7] is Acetylcholinesterase (Homo sapiens) (UniProt P22303).
Chain of Acetylcholinesterase (Homo sapiens) (P22303 whole entry): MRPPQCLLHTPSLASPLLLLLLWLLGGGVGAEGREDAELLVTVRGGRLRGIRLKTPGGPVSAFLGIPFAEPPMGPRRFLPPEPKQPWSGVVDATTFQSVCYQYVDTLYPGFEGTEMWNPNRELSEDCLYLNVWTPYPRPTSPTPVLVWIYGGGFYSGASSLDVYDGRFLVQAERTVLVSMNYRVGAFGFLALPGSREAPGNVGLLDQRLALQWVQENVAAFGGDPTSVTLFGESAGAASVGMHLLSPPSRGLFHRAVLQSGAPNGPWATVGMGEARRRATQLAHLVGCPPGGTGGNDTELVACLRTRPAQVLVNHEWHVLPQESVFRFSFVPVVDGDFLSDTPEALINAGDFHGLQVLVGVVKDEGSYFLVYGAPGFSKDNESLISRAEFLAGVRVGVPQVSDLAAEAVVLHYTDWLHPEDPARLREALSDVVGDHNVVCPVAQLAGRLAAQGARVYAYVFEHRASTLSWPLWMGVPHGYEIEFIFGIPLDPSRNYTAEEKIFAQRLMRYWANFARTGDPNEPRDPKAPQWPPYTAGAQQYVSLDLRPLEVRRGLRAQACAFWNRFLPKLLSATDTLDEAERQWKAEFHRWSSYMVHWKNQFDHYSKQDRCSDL

Values after ≈ are worked out from the molar mass of the structure shown. Active and inactive are the calls of the source. The rule behind the calls is not given here.

On to `CC1=CCC[C@H]2[C@](C)(Cc3cc(O)c(SC(C)C(=O)O)cc3O)[C@@H](C)CC[C@]12C` (stereo partly specified), for which the 50% inhibitory concentration (IC50) in data set [1] (read-out: IC50) worked out at 35.3 µM. Further, the MIC in data set [2] (DMS 347, 48 h) was 10 µg/mL (≈ 23.9 µM); in data set [7], 1 µg. The MIC entry in data set [3] and in data set [4] was “inactive” throughout. The result in data set [5] was inactive. In data set [6], this compound had an LC50 above 50 ppm.
As to GENTAMICIN, the MIC in data set [2] is 1 µg/mL; in data set [3], 10 µg/mL.
In the case of `CC1=CCC[C@H]2[C@](C)(CC3=CC(O)C(S[C@H]4CC[C@@]5(C)C(=CC[C@H]6[C@@H]7CC[C@H]([C@H](C)CCCC(C)C)[C@@]7(C)CC[C@@H]65)C4)=CC3O)[C@@H](C)CC[C@]12C` (stereo partly specified), the IC50 in data set [1] (read-out: IC50) is 71.4 µM. Also, in data set [6], the LC50 entry is reported as “Not Active”.
Consider `CC1=CCC[C@H]2[C@](C)(Cc3cc(O)ccc3O)[C@@H](C)CC[C@]12C` [AVAROL], for which, in data set [1] (read-out: IC50), the IC50 was 18 µM. Moreover, the MIC worked out at 25 µg/mL (≈ 79.5 µM) in data set [2] (DMS 347, 48 h); 10 µg/mL (≈ 31.8 µM) in data set [3] (DMS 348, 48 h); 10 µg in data set [7]. The MIC result in data set [4] is “inactive”. Also, the outcome in data set [5] was inactive. For the same compound, in data set [6], the LC50 was 0.18 ppm.
As for `CC1=CCC[C@H]2[C@](C)(Cc3cc(O)cc(Sc4cccc(C(=O)O)c4)c3O)[C@@H](C)CC[C@]12C`, the 50% inhibitory concentration (IC50) in data set [1] (read-out: IC50) was determined as 31.8 µM. Also, the MIC in data set [2] (DMS 347, 48 h) is 10 µg/mL (≈ 21.4 µM); in data set [3] (DMS 348, 48 h), 10 µg/mL (≈ 21.4 µM); in data set [7] it was 1 µg. Also, in data set [4], the MIC result was “inactive”. Besides, in data set [5], the outcome was inactive. This compound had an LC50 in data set [6] of 14.73 ppm.
Turning to `Cc1c(C)c2c(c(C)c1O)CCC(C)(C(=O)O)O2` (stereo unspecified) [TROLOX], the IC50 in data set [1] (read-out: IC50) came to 25.8 µM.
Consider `CC1=CCC[C@H]2[C@](C)(Cc3cc(O)cc(SC(C)C(=O)O)c3O)[C@@H](C)CC[C@]12C` (stereo partly specified), for which the IC50 in data set [1] (read-out: IC50) amounted to 34.6 µM. Moreover, the MIC in data set [2] (DMS 347, 48 h) turned out to be 10 µg/mL (≈ 23.9 µM); in data set [7] it was 1 µg. Moreover, the MIC result in data set [3] and in data set [4] was “inactive” throughout. For the same compound, the result in data set [5] was inactive. Further, the LC50 in data set [6] stood at 27.25 ppm.
With `CC1=CCC[C@H]2[C@](C)(Cc3cc(O)c(Sc4nc5ccccc5s4)cc3O)[C@@H](C)CC[C@]12C`, in data set [1] (read-out: IC50), the IC50 was 31.2 µM. For the same compound, the MIC result in data set [2], in data set [3] and in data set [4] was “inactive” each time. The outcome in data set [5] was inactive. The LC50 entry in data set [6] is on record as “Not Active”. The compound also yielded an MIC in data set [7] above 10 µg.
As for `CC1=CCC[C@H]2[C@](C)(Cc3cc(O)cc(Sc4nc5ccccc5s4)c3O)[C@@H](C)CC[C@]12C`, the IC50 in data set [1] (read-out: IC50) is 29.5 µM. The MIC entry in data set [2] was “inactive”. The MIC in data set [3] (DMS 348, 48 h) worked out at 0.01 µg/mL (≈ 0.0208 µM); in data set [4] (DMS 70449, 48 h), 100 µg/mL (≈ 208 µM); in data set [7], 10 µg. In data set [5], the outcome was inactive. In data set [6], the LC50 entry is reported as “Not Active”.
In the case of `CC1=CCC[C@H]2[C@](C)(CC3=CC(O)C(S[C@H]4CC[C@@]5(C)C(=CC[C@H]6[C@@H]7CC[C@H]([C@H](C)CCCC(C)C)[C@@]7(C)CC[C@@H]65)C4)=C(S[C@H]4CC[C@@]5(C)C(=CC[C@H]6[C@@H]7CC[C@H]([C@H](C)CCCC(C)C)[C@@]7(C)CC[C@@H]65)C4)C3O)[C@@H](C)CC[C@]12C` (stereo partly specified), the IC50 in data set [1] (read-out: IC50) is 41.5 µM. Moreover, the MIC result in data set [2], in data set [3] and in data set [4] was “inactive” each time. Moreover, in data set [5], the result was inactive. The LC50 result in data set [6] was “Not Active”. In data set [7], this compound registered an MIC above 10 µg.
With `CC1=CCC[C@H]2[C@](C)(CC3=CC(=O)C=CC3=O)[C@@H](C)CC[C@]12C` [AVARONE], the IC50 in data set [1] (read-out: IC50) is 32.1 µM. The MIC in data set [2] (DMS 347, 48 h) turned out to be 10 µg/mL (≈ 32 µM); in data set [3] (DMS 348, 48 h), 1 µg/mL (≈ 3.2 µM); in data set [7], 1 µg. In addition, the MIC result in data set [4] is “inactive”. For the same compound, the outcome in data set [5] was inactive. The LC50 in data set [6] is listed as 0.14 ppm.
On to `CC1=CCC[C@H]2[C@](C)(Cc3cc(O)cc(Sc4ccccc4CO)c3O)[C@@H](C)CC[C@]12C`, for which, in data set [1] (read-out: IC50), the IC50 came out at 25.3 µM. Moreover, the MIC result in data set [2], in data set [3] and in data set [4] was “inactive” in each case. In addition, the result in data set [5] was inactive. The compound also registered a median lethal concentration (LC50) in data set [6] above 50 ppm. This compound had an MIC in data set [7] of 10 µg.
For the compound `CC1=CCC[C@H]2[C@](C)(CC3=CC(=O)C(S[C@H]4CC[C@@]5(C)C(=CC[C@H]6[C@@H]7CC[C@H]([C@H](C)CCCC(C)C)[C@@]7(C)CC[C@@H]65)C4)=CC3=O)[C@@H](C)CC[C@]12C`, the IC50 entry in data set [1] is recorded as “Not Active”. Moreover, the MIC entry in data set [2], in data set [3] and in data set [4] was “inactive” in each case. In data set [5], the result was inactive. Moreover, the LC50 entry in data set [6] is reported as “Not Active”. The compound also registered an MIC in data set [7] above 10 µg.
In data set [4], NYSTATIN had an MIC of 100 µg/mL.

Source of the values: ChEMBL document CHEMBL1154130, “Synthesis and biological activities of thio-avarol derivatives” (J Nat Prod, 2008).
